Experiments:
Format in all cases: functional, cell-based
HCT-116 = test: Cytotoxicity against human HCT116 cells assessed as cell growth inhibition after 48 hrs by MTT assay; conditions: HCT-116, 48 h
Method in brief: (§1)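 MTT assay. Cells were seeded at 1×10^4 per well in their medium with 10% FBS and allowed 24 h at 37 °C. Compound diluted in medium was added alongside a vehicle control and left for 48 h. MTT (0.5 mg/mL) was then added for 4 h, formazan dissolved in DMSO, and absorbance read at 570 nm. IC50 is the concentration inhibiting 50% of cells.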

HT-29 = test: Cytotoxicity against human HT-29 cells assessed as cell growth inhibition after 48 hrs by MTT assay; conditions: HT-29, 48 h; method in brief: as §1
DU-145 = test: Cytotoxicity against human DU145 cells assessed as cell growth inhibition after 48 hrs by MTT assay; conditions: DU-145, 48 h; method in brief: as §1
A549 = test: Cytotoxicity against human A549 cells assessed as cell growth inhibition after 48 hrs by MTT assay; conditions: A549, 48 h; method in brief: as §1
MCF7 = test: Cytotoxicity against human MCF7 cells assessed as cell growth inhibition after 48 hrs by MTT assay; conditions: MCF7, 48 h; method in brief: as §1
PC-3 = test: Cytotoxicity against human PC3 cells assessed as cell growth inhibition after 48 hrs by MTT assay; conditions: PC-3, 48 h; method in brief: as §1

| Compound | IC50 (HCT-116) [µM] | IC50 (HT-29) [µM] | IC50 (DU-145) [µM] | IC50 (A549) [µM] | IC50 (MCF7) [µM] | IC50 (PC-3) [µM] |
| --- | --- | --- | --- | --- | --- | --- |
| COc1cc2c3c(c4cc(OC)c(OC)cc4c2cc1OC)C(c1ccc(F)c(F)c1)CC(=O)N3 (stereo unspecified) | 13.4 | 17.9 | > 20 | 7.78 | > 20 | > 20 |
| COc1cc2c3c(c4cc(OC)c(OC)cc4c2cc1OC)C(c1cccs1)CC(=O)N3 (stereo unspecified) | 13.8 | 18.9 | > 20 | 8.5 | > 20 | > 20 |
| COc1cc2c3c(c4cc(OC)c(OC)cc4c2cc1OC)C(c1ccccc1)CC(=O)N3 (stereo unspecified) | > 20 | > 20 | 18.8 | > 20 | > 20 | > 20 |
| COc1cc2c3c(c4cc(OC)c(OC)cc4c2cc1OC)C(c1ccc(Br)cc1)CC(=O)N3 (stereo unspecified) | 16.5 | 15.5 | > 20 | 7.16 | > 20 | > 20 |
| COc1cc2c3c(c4cc(OC)c(OC)cc4c2cc1OC)C(c1cccc2ccccc12)CC(=O)N3 (stereo unspecified) | 17.2 | 18.4 | 16.1 | 14.7 | > 20 | – |
| COc1cc2c3c(c4cc(OC)c(OC)cc4c2cc1OC)C(c1cccc(Br)c1)CC(=O)N3 (stereo unspecified) | > 20 | > 20 | 18.5 | > 20 | > 20 | > 20 |
| COc1cccc(C2CC(=O)Nc3c2c2cc(OC)c(OC)cc2c2cc(OC)c(OC)cc32)c1 (stereo unspecified) | > 20 | > 20 | 18.9 | > 20 | > 20 | > 20 |
| COc1cc2c3c(c4cc(OC)c(OC)cc4c2cc1OC)C(c1sccc1C)CC(=O)N3 (stereo unspecified) | > 20 | > 20 | 19.6 | 15.4 | > 20 | > 20 |
| COc1cc2c3c(c4cc(OC)c(OC)cc4c2cc1OC)C(c1cccc(C(F)(F)F)c1)CC(=O)N3 (stereo unspecified) | 15.4 | 18.7 | 6.19 | 5.03 | > 20 | 18.5 |
| COc1ccc(C2CC(=O)Nc3c2c2cc(OC)c(OC)cc2c2cc(OC)c(OC)cc32)cc1 (stereo unspecified) | > 20 | 16.7 | 17 | 8.94 | > 20 | 19.1 |
| COc1cc2c3c(c4cc(OC)c(OC)cc4c2cc1OC)C(c1ccc(C)cc1)CC(=O)N3 (stereo unspecified) | > 20 | > 20 | 16.9 | 16.7 | > 20 | > 20 |
| COc1cc2c3c(c4cc(OC)c(OC)cc4c2cc1OC)C(c1ccc2c(c1)OCCO2)CC(=O)N3 (stereo unspecified) | > 20 | > 20 | > 20 | 7.95 | > 20 | 18.4 |
| COc1cc2c3c(c4cc(OC)c(OC)cc4c2cc1OC)C(c1ccc(C(C)C)cc1)CC(=O)N3 (stereo unspecified) | > 20 | 16 | 18.2 | 8.84 | > 20 | > 20 |
| COc1cc([C@@H]2c3cc4c(cc3[C@@H](O[C@@H]3O[C@@H]5CO[C@@H](C)O[C@H]5[C@H](O)[C@H]3O)[C@H]3COC(=O)[C@H]23)OCO4)cc(OC)c1O [ETOPOSIDE] | 2.6 | – | 2.13 | 3.25 | 2.03 | 5.4 |
| COc1ccc(C2CC(=O)Nc3c2c2cc(OC)c(OC)cc2c2cc(OC)c(OC)cc32)cc1OC (stereo unspecified) | 8.12 | 12.2 | 13.1 | 4.09 | > 20 | > 20 |
| COc1cc2c3c(c4cc(OC)c(OC)cc4c2cc1OC)C(c1ccc(O)c(O)c1)CC(=O)N3 (stereo unspecified) | 12.6 | 10.3 | > 20 | 11.6 | > 20 | 19.8 |
| COc1cc2c3c(c4cc(OC)c(OC)cc4c2cc1OC)C(c1ccc(Cl)cc1)CC(=O)N3 (stereo unspecified) | 14.2 | 13.8 | 19 | 6.49 | > 20 | > 20 |
| COc1cc2c3c(c4cc(OC)c(OC)cc4c2cc1OC)C(c1ccc(F)cc1)CC(=O)N3 (stereo unspecified) | 16.2 | 17.4 | 11.1 | 6.29 | 12.2 | 19.9 |
